These results are taken from ChEMBL document CHEMBL1781942, “Microwave-assisted synthesis, crystal structure of pyrazolo[1,5-a]pyrazin-4(5H)-ones and their selective effects on lung cancer cells” (Eur J Med Chem, 2011).

Calls of active or inactive are those of the source. No cut-off for these calls is given here.

The test system of data set [1] is A549. The data set can be described thus: Growth inhibition of human A549 cells assessed as cell viability at 8 to 64 uM after 48 hrs by SRB assay. The format is functional, cell-based. An outline of the steps:
(§1)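 A549 cells (p53 wild-type) in RPMI 1640 with 10% bovine calf serum, seeded at 6250/cm2 in 96-well plates. Exposed 48 h to 8, 16, 32 or 64 µM. SRB read-out gave survival percentage against 0.1% DMSO-treated cells. Means ± SE from three independent experiments.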
Background: In SRB staining, fixed cells bind dye roughly in proportion to their protein.

Data set [2] has as its system NCI-H322. Nature of the data set: Induction of apoptosis in human NCI-H322 cells expressing P53 mutant assessed as DNA fragmentation at 32 to 64 uM after 48 hrs by Hoechst 33258 staining-based fluorescence microscopy. The format is functional, cell-based. In short, it runs like this:
(§2)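 H322 or H1299 cells treated 48 h at 32 or 64 µM versus 0.1% DMSO. Fixed in 4% formaldehyde in PBS for 10 min, then stained with 2 µg/mL Hoechst 33258, 30 min, 37 °C, and washed with PBS. Condensed, intensely stained nuclei counted as apoptotic under fluorescence microscopy. At least 500 cells counted; triplicate.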

Data set [3] has as its system A549. Nature of the data set: Cell cycle arrest in human A549 cells assessed as accumulation at G1 phase at 64 uM after 48 hrs by propidium iodide staining-based flow cytometry relative to control. The format is functional. On the technique in general: A flow cytometer gives signals particle by particle.
The subject of data set [4] is A549. Nature of the data set: Cell cycle arrest in human A549 cells assessed as accumulation at S phase at 64 uM after 48 hrs by propidium iodide staining-based flow cytometry (reference value: 30.36 %). The format is functional.
The nature of data set [5]: Cytotoxicity against human embryonic lung cells assessed as growth inhibition at 32 to 64 uM after 48 hrs by SRB assay. The format is cell-based. An outline of the steps: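 Human embryo lung cells grown in RPMI 1640 with 10% bovine calf serum, seeded at 6250/cm2, treated 48 h at 32 or 64 µM. Controls were 0.1% DMSO vehicle and 5-FU as positive control. Viability by SRB, relative to DMSO-treated cells. Means ± SE, three independent experiments.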

Data set [6] concerns A549. Nature of the data set: Cell cycle arrest in human A549 cells assessed as accumulation at […] phase at 64 uM after 48 hrs by propidium iodide staining-based flow cytometry (reference value: 1.94 %). The format is functional.
For data set [7], the system named is NCI-H1299. Nature of the data set: Induction of apoptosis in human p53-null H1299 cells assessed as DNA fragmentation at 32 to 64 uM after 48 hrs by Hoechst 33258 staining-based fluorescence microscopy. The format is functional, cell-based. In short, it runs like this:
as §2

The test system of data set [8] is A549. The data set can be described thus: Induction of apoptosis in human A549 cells expressing p53 assessed as chromatin condensation at 16 to 64 uM after 48 hrs by Hoechst 33258 staining-based fluorescence microscopy. The format is functional, cell-based. An outline of the steps:
(§3)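 Live A549 cells treated 48 h at 16, 32 or 64 µM, or with 0.1% DMSO. Stained in medium with 10 µg/mL Hoechst 33258 for 10 min at 37 °C, washed with PBS. Fluorescence microscopy (200×) scored intense local nuclear staining as apoptotic. At least 500 cells counted; triplicate.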

The test system of data set [9] is NCI-H1299. Nature of the data set: Induction of apoptosis in human p53-null H1299 cells assessed as chromatin condensation at 32 to 64 uM after 48 hrs by Hoechst 33258 staining-based fluorescence microscopy. The format is functional, cell-based. In short, it runs like this:
as §2

For data set [10], the system named is A549. Nature of the data set: Induction of apoptosis in human A549 cells expressing p53 assessed as DNA fragmentation at 16 to 64 uM after 48 hrs by Hoechst 33258 staining-based fluorescence microscopy. The format is functional, cell-based. In short, it runs like this: as §3
Data set [11] concerns NCI-H322. Nature of the data set: Induction of apoptosis in human NCI-H322 cells expressing P53 mutant assessed as chromatin condensation at 32 to 64 uM after 48 hrs by Hoechst 33258 staining-based fluorescence microscopy. The format is functional, cell-based. In short, it runs like this:
as §2

The subject of data set [12] is NCI-H1299. Nature of the data set: Growth inhibition of human H1299 cells assessed as cell viability after 48 hrs by SRB assay. The format is functional, cell-based. An outline of the steps: (§4)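 H1299 (p53-null) or H322 (p53-mutant) cells in RPMI 1640 with 10% bovine calf serum, seeded at 6250/cm2. Treated 48 h at 16, 32 or 64 µM. SRB assay, survival relative to 0.1% DMSO solvent control. Means ± SE, three independent experiments.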

Data set [13] relates to A549. The data set can be described thus: Cell cycle arrest in human A549 cells assessed as accumulation at G2 phase at 64 uM after 48 hrs by propidium iodide staining-based flow cytometry (reference value: 11.52 %). The format is functional.
For data set [14], the system named is NCI-H322. Nature of the data set: Growth inhibition of human NCI-H322 cells assessed as cell viability after 48 hrs by SRB assay. The format is functional, cell-based. In short, it runs like this:
as §4

Data set [15] concerns A549. Nature of the data set: Growth inhibition of human A549 cells assessed as cell viability after 48 hrs by SRB assay. The format is functional, cell-based. In short, it runs like this:
as §1

The test system of data set [16] is A549. Nature of the data set: Induction of necrosis in human A549 cells assessed as LDH release at 64 uM after 48 hrs. The format is functional, cell-based. An outline of the steps:
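A549 cells exposed 48 h to 64 µM or 0.1% DMSO control. Culture medium collected and lactate dehydrogenase measured with a commercial kit, absorbance at 440 nm. Mean ± SE, n = 3.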

On to `O=C1c2cc(-c3ccccc3)nn2CCN1CCOCCO`, for which the “growth inhibition (GI)” value in data set [1] was “inactive”.

On to `O=C1c2cc(-c3ccccc3)nn2CCN1CCO`, for which, in data set [1], the “growth inhibition (GI)” value is “inactive”.

On to `O=C1c2cc(-c3ccc(Cl)cc3)nn2CCN1CCOCCO`, for which the outcome in [2], in [7], in [9] and in data set [11] was Active. The Activity in data set [3] is 13%; in data set [4], 20.98%; in data set [5], “Non-toxic”; in [6], 1.93%; in data set [13], 7.86%. The result in data set [8], in [10] and in data set [16] was inactive. The “growth inhibition (GI)” value in data set [12], in data set [14] and in data set [15] was “Dose-dependent effect” in each case.

Regarding `O=C1c2cc(-c3ccc(Cl)cc3)nn2CCN1CCCO`, the outcome in data set [2], in data set [7], in data set [9] and in data set [11] was Active. The Activity in [3] is 32%; in [4], 3.83%; in [5], “Non-toxic”; in data set [6], 1.92%; in data set [13] it was 5.54%. Also, the outcome in [8], in data set [10] and in data set [16] was inactive. In addition, the “growth inhibition (GI)” value in [12], in [14] and in [15] was “Dose-dependent effect” in each case.

Turning to `O=C1c2cc(-c3ccccc3)nn2CCN1CCCO`, the “growth inhibition (GI)” value in data set [1] is “inactive”.

In the case of `O=C1c2cc(-c3ccccc3)nn2CCN1CCN1CCOCC1`, the “growth inhibition (GI)” value in data set [1] is “inactive”.

Consider `COc1ccc(-c2cc3n(n2)CCN(CCN2CCOCC2)C3=O)cc1`, for which the “growth inhibition (GI)” value in data set [1] is “inactive”.

In the case of `COc1ccc(-c2cc3n(n2)CCN(CCO)C3=O)cc1`, in [1], the “growth inhibition (GI)” value is “inactive”.

In the case of `O=C1c2cc(-c3ccc(Cl)cc3)nn2CCN1CCO`, the result in data set [2], in [7], in data set [9] and in data set [11] was Active. Moreover, the Activity in data set [3] is 18%; in [4], 18.02%; in data set [5], “Non-toxic”; in data set [6], 1.95%; in [13], 5.37%. Besides, the outcome in data set [8], in data set [10] and in [16] was inactive. The “growth inhibition (GI)” value in data set [12], in data set [14] and in data set [15] was “Dose-dependent effect” each time.

`O=C1c2cc(-c3ccc(Cl)cc3)nn2CCN1CCN1CCOCC1`: the result in data set [2], in data set [7], in data set [9] and in data set [11] was Active. In addition, the Activity in data set [3] is listed as 27%; in data set [4], 7.6%; in [5], “Non-toxic”; in [6], 1.94%; in data set [13], 6.83%. In addition, the outcome in [8], in data set [10] and in data set [16] was inactive. Besides, the “growth inhibition (GI)” value in data set [12], in [14] and in data set [15] was “Dose-dependent effect” each time.

Take `COc1ccc(-c2cc3n(n2)CCN(CCOCCO)C3=O)cc1`: the “growth inhibition (GI)” value in data set [1] is “inactive”.

For `COc1ccc(-c2cc3n(n2)CCN(CCCO)C3=O)cc1`, in data set [1], the “growth inhibition (GI)” value was “inactive”.
